The full list was thinned out, with hits kept by preference.
Insulin prom act = TRM-6 insulin promoter activation; TRM-6 cells, insulin promoter eGFP reporter, imaging; plate-scaled: unstimulated 0, stimulated control 100; activation, % at 2 µM; 0.81% of 130,000 active;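 active = activation at 2 µM above a set limit, confirmed on inspection of the cell images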;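 also: share of cells whose green reporter signal exceeds an intensity cutoff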
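Material: Human fetal islet-derived TRM-6 cells with tamoxifen-inducible insulin promoter–eGFP reporter | Medium: Low-glucose (5.5 mM) medium with tamoxifen | Probe or stimulus: Tamoxifen inducer, 0.75 µM, in seeding medium | Schedule: Tamoxifen pre-incubation 15 h overnight, then compound exposure 48 h at 37 °C | Detection: High-content imaging of fixed cells with Hoechst nuclear stain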
* = called active by the depositor; [ ] = remark or other dose.

SMILES	Insulin prom act
CS(=O)(=O)N1CCC(C(=O)NCc2ccco2)CC1	0.0
CCOC(=O)C1CCCN(S(=O)(=O)c2ccc(C)cc2)C1 (centres undefined)	0.0
N#C/C(=C\C1=C(N2CCOCC2)C(=C\c2ccc(Cl)cc2)/CC1)C(=O)Nc1ccccc1F	614.3*[fluoresces]
Cc1ccc(C(=O)NC(=S)NCC2CCCO2)cc1Br (centres undefined)	0.0
COc1cc(C(=O)Nc2ccc3c(c2)OCCO3)ccc1OC(F)F	-3.2
CC(C(=O)O/N=C(\N)c1cccnc1)c1ccc([N+](=O)[O-])cc1 (centres undefined)	0.0
CCOC(=O)C1=C(SCC(=O)Nc2ccccc2)NC(=O)C(C#N)C12CCCCC2 (centres undefined)	0.0
C(=C\c1ccccc1)/C=N/n1cnnc1	0.0
O=c1c2c3c(sc2ncn1/N=C/c1ccccc1)CCCC3	332.6
O=C(Cn1nc(C(F)(F)F)c2c1CCC2)Nc1ccccc1C(F)(F)F	600.0*
O=C(CCCN1C(=O)c2ccccc2C1=O)NCc1ccco1	238.9
O=C(CCc1nc2ccccc2[nH]c1=O)OCC(=O)c1cccc2ccccc12	82.9*
CCOc1ccc(CO/N=C/c2c(C)[nH]c(=O)[nH]c2=O)cc1	0.0
C[C@@H](C(=O)NCC1CC1)[C@@H]1C[C@@]1(C)[C@@H](NC(=O)OCc1ccccc1)c1ccccc1	0.0
COc1ccc(N(CC(=O)N2CCCCC2)S(=O)(=O)c2ccccc2)c(OC)c1	0.0
COC(=O)c1cc(NC(=O)c2cccc(Cl)c2)c(=O)oc1/C=C/Nc1cc(C)cc(C)c1	809.1*
CCCC(=O)C1=C(O)C(C(=O)OC)C(C)(C)CC1=NC(C)C (centres undefined)	480.0*
CSc1nnc2c3ccccc3c3ccccc3c2n1	-2.7
Cc1ccc(CNc2ccc3c(c2)OCO3)cc1	440.5*
COc1ccc(Nc2nc(NC(C)(C)C)nc(N3CCCC3)n2)c(OC)c1	242.9
CCOC(=O)C(C(C)C)C(N)Cc1ccc(F)cc1 (centres undefined)	-2.7
O=C(/C=C/c1cccc([N+](=O)[O-])c1)NCCN1CCOCC1	6.8
CCCCN(CC)CCNC(=O)CNC(=O)Cn1ccc2ccccc2c1=O	8.3
COc1ccc(NC(=O)CC2C(=O)N(C)C(=S)N2CCc2ccccc2)cc1 (centres undefined)	-7.1
Cc1cc(NC(=O)C2C3C(=O)N(Cc4ccc(Cl)cc4)C(C(=O)NCc4ccccc4)C34C=CC2(C)O4)no1 (centres undefined)	3.4
SMILES	Insulin prom act
CCNC(=S)Nc1cc(Cl)ccc1Oc1ccccc1	0.0
O=C(CCl)Nc1cn(-c2ccccc2)nc1-c1ccccc1	-7.1
OCc1nc2ccccc2n1C/C=C/c1ccccc1	-8.6
CCn1c(=O)c(=O)[nH]c2cc(C(=O)NC3CCCc4ccccc43)ccc21 (centres undefined)	3.2
COc1cc(/C=C2\S/C(=N/S(=O)(=O)c3ccc(C)cc3)NC2=O)c([N+](=O)[O-])cc1OC	453.3*
COc1ccc(S(=O)(=O)NCc2ccc(C)cc2)cc1	3.1
O=C(NCCc1ccccn1)C1CCN(S(=O)(=O)c2ccc3ccccc3c2)CC1	105.6
CC[n+]1c(/C=C/C=C/N(C(C)=O)c2ccccc2)sc2ccccc21	203.3*
O=C(/C=N/O)NCc1ccncc1	-5.3
O=C(NCCc1ccccc1)c1oc2ccccc2c1COc1ccccc1	80.0*
CN1C2C=C3C(C#N)=C(N)C(C#N)(C#N)C(c4ccc(Br)cc4)C3C1CC2 (centres undefined)	281.3
CCOCCc1nnc(NC(=O)Cc2ccccc2)s1	0.0
CCOC(=O)N1CCN(C(=O)C2CCCN(S(=O)(=O)c3ccc(C)cc3)C2)CC1 (centres undefined)	0.0
CCC(C)(C(=O)NC1CCCCC1)N(Cc1cccs1)C(=O)c1ccccn1 (centres undefined)	106.7
COc1ccc(CCn2nnnc2C(CC(C)C)N2CCN(c3ncccn3)CC2)cc1OC (centres undefined)	-7.1
CC(C)C(=O)Nc1ccc(NC(=O)c2cccc(F)c2)cn1	0.0
CCOC(=O)C1CCCN(C(=O)c2cc(-c3ccccc3)on2)C1 (centres undefined)	31.8
CC(C)C(c1nnnn1C1CCCCC1)N1CCN(c2ncccn2)CC1 (centres undefined)	-3.2
Cn1cnnc1SCC(=O)N(Cc1ccc2c(c1)OCO2)C1(C(=O)NC2CCCCC2)CCCC1	7.1
Cc1ccc(S(=O)(=O)N2CCN(C(=O)COc3ccc(NC(=O)c4ccco4)cc3)CC2)cc1	106.7
CCN(CC)c1ccc(/C=C/C(=O)C2C(=O)C=C(C)OC2=O)cc1 (centres undefined)	809.1*[fluoresces]
Cc1ccc(S(=O)(=O)NNC(=O)C2Cc3c(ccc4ccccc34)O2)cc1 (centres undefined)	-4.2
Fc1ccc2c(Cl)c(-c3nnc(-c4cccs4)o3)sc2c1	3.7
CCOc1ccccc1NC(=O)Cn1c(=O)n(-c2ccc(OC)cc2OC)c(=O)c2c(C)c(C(=O)N(CC)CC)sc21	7.1
NC(=O)C1(N2CCCCC2)CCN(C(=O)c2cccn3c(=O)c4cc(Cl)ccc4nc23)CC1	150.0*
SMILES	Insulin prom act
O=C(CC12CC3CC(CC(Br)(C3)C1)C2)Nc1cccc(S(=O)(=O)NC2=NCCC2)c1	-8.6
COc1cc2c(cc1NC(=O)c1cncc(Br)c1)oc1ccccc12	443.8*
CCOC(=O)/C(C#N)=C\C1=C(N2CCCC2)CC(C)(C)OC1	-2.9
O=C(NCCCN1CCCC1=O)C1CCN(S(=O)(=O)N2CCOCC2)CC1	130.5
Cn1cc(CNC(=O)C23CC4CC(CC(C4)C2)C3)cn1	-5.3
CC(C)(C)n1ncc(Oc2ccc(Oc3cnn(C(C)(C)C)c(=O)c3Cl)cc2)c(Cl)c1=O	-54.7
COc1ccccc1CNC(=O)c1nn(-c2ccc(C)cc2)c(=O)c2c1c1ccccc1n2C	5.4
C=CCn1c(SCc2ccccc2)nnc1-c1cccnc1	0.0
CC(=O)N1CCN(C(=S)c2ccc(N(C)C)cc2)CC1	6.7
CN(C)c1ccc(CNn2cnnc2SCc2ccc(F)cc2)cc1	-6.1
Nc1c(C(=O)Nc2ccc(S(=O)(=O)N3CCCC3)cc2)sc2nc3cc4c(cc3cc12)CCC4	181.8
CSc1ccccc1NS(=O)(=O)c1ccccc1	-9.5
COc1ccc(Cc2c(O)nc(SCC(=O)NC(C)(C)C)[nH]c2=O)cc1	7.1
COc1ccc(CN2C(=O)CS(=O)CC2=O)cc1OC	7.4
O=C(CCCOc1ccccc1)Nc1cccc([N+](=O)[O-])c1	-76.9
CCOC(=O)CSc1nc2ccccc2c(=O)n1CCN1CCOCC1	4.5
c1cc2c3c(cccc3c1)C(N1CCN(C3=Nc4cccc5cccc3c45)CC1)=N2	-6.7
CC(=O)c1ccc(N2CCN(S(=O)(=O)c3cccc(S(=O)(=O)N4CCOCC4)c3)CC2)cc1	-3.6
Cc1cccc(-c2nsc(SCC(=O)Nc3nccs3)n2)c1	121.4*
CCOC(=O)C(C)Sc1nc2ccccc2c(=O)n1CC (centres undefined)	425.7*
Cc1ccc(C2=CSC3=NS(=O)(=O)CCN23)cc1	-8.3
O=C(NNC(=O)[C@@H]1CCCC[C@@H]1C(=O)O)Nc1ccccc1	-9.4
O=C1c2cccc3cccc(c23)C(=O)N1CC1CCN(S(=O)(=O)c2ccc(F)cc2)CC1	0.0
CCSCc1nnc(SCC(=O)Nc2cccc(SC)c2)n1C	425.0*
O=C(CSc1nc2ccsc2c(=O)n1Cc1ccc(C(=O)O)cc1)NCC1CCCO1 (centres undefined)	5.6
CCOC(=O)C(/C=C(\C#N)C(=O)OCC)=C(/N)N1CCN(c2ccccc2)CC1	-7.1
CC12CCC(C(=O)N3CCN(Cc4ccccc4)CC3)(OC1=O)C2(C)C (centres undefined)	-2.7

From PubChem BioAssay
